Apaf1 inhib: blocks human Apaf-1 apoptosome activity; O14727; reconstituted apoptosome caspase-3 activity, DEVD-Rh110 fluorescence; inhibition, % at 20 µM; 330,000 compounds, 0.71% hits; active means inhibition of at least 40% at 20 µM;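 further: plate controls were DMSO wells for no effect and DEVD-CHO caspase inhibitor wells for full effect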
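Material: reconstituted apoptosome with Apaf-1, cytochrome c, caspase-9, procaspase-3, dATP. Technique: Rh110 fluorescence intensity. Buffer or medium: pH 7.5 Hepes buffer with CHAPS, BSA, DTT. Times: 30 min plus 50 min, RT.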
SENP1 inh: SENP1 (human) catalytic domain inhibition | Q9P0U3 | recombinant SENP1 catalytic domain, CyPet-SUMO1-YPet FRET cleavage | inhibition, % at 10 µM | 360,000 compounds, 0.21% hits;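 active means inhibition at least 30% at 10 µM, raw YFP signal under a set limit, fluorescence ratio 0.5 to 1.5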;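 further: 0% = enzyme with DMSO and 100% = no enzyme wells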
Target sequence (Q9P0U3 419-644 limits assumed): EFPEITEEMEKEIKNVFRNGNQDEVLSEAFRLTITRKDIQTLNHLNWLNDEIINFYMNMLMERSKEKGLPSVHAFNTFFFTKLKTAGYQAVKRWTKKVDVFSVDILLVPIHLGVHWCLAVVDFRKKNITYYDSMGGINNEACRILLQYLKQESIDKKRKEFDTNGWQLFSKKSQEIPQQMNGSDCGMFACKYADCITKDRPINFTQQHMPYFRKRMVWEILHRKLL
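Compound: 10 µM single point, 0.5% DMSO; Test system: hSENP1 catalytic domain, recombinant; Timing: 50 min reaction at room temperature; Technique: FRET, CFP and YFP emission; Control set: no-enzyme wells low, DMSO-plus-enzyme wells high control.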
SENP6 inh: SENP6 protease inhibition. inhibition, % at 10 µM. 330,000 compounds, 1.8% hits. Recombinant SENP6 catalytic domain, aminoluciferin luminescence. Q9GZR1;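 active means inhibition above about 50% at the single tested dose, limit read from the data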;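 further: plate controls were DMSO wells with enzyme for no effect and DMSO wells lacking enzyme for full effect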
SENP7 inh: inhibitors of human SENP7 protease. Q9BQF6. recombinant SENP7, Z-RLRGG-aminoluciferin luminescence, 40 min. inhibition, % at 5 µM. 330,000 compounds, 1.5% hits. AID 434973;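 active means inhibition above about 50% at the single test dose, limit read from the data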;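 further: plate controls were DMSO with enzyme for no effect and no enzyme buffer wells for full effect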
SENP8 block-1: SENP8 protease inhibition; Q96LD8; purified SENP8, Z-RLRGG-aminoluciferin cleavage, luminescence; inhibition, % at 10 µM; 330,000 compounds, 1.2% hits; AID 2540; in the data active means inhibition above about 50%
Target sequence (Q96LD8 whole entry, looked up): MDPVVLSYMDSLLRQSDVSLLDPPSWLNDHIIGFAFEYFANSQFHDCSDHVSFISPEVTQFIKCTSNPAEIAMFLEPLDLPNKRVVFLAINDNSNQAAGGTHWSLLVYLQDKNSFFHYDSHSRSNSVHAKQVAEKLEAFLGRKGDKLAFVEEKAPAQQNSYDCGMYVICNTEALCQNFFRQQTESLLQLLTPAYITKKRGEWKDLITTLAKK
SENP8 block-2: inhibitors of human SENP8 protease | AID 602440 | recombinant SENP8, Nedd8 substrate fluorescence | inhibition, % at 20 µM | 360,000 compounds, 0.64% hits | Q96LD8; in the data active means inhibition mostly above about 40%, no sharp cut-off; inactive means mostly below about 27%
SENP8 conf: human SENP8 inhibition, confirmed | inhibition, % at 12.5 µM | AID 488912 | 6,200 compounds, 40% hits | Recombinant SENP8, Z-RLRGG-aminoluciferin luminescence, 60 min | shares compounds with SENP7 inh;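 active means mean inhibition across replicates above about 50%, limit read from the data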
SENP6 confirm: human SENP6 inhibition, confirmed; AID 488915; 6,200 compounds, 58% hits; recombinant SENP6, Z-RLRGG-aminoluciferin luminescence; inhibition, % at 12.5 µM; shares compounds with SENP7 inh
SENP7 conf: human SENP7 inhibition, confirmed; inhibition, % at 12.5 µM; shares compounds with SENP7 inh; recombinant SENP7, Z-RLRGG-aminoluciferin luminescence, 40 min; 6,200 compounds, 69% hits
Casp3 SENP sel: caspase-3 inhibition (SENP selectivity assay); 6,200 compounds, 60% hits; inhibition, % at 12.5 µM; shares compounds with SENP7 inh; purified caspase-3, Z-DEVD-aminoluciferin luminescence, 60 min;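 active means mean inhibition above about 50%, limit read from the data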;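 further: plate controls were enzyme with DMSO for no effect and wells without caspase-3 for full effect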
Target sequence (P42574 28-227 limits assumed): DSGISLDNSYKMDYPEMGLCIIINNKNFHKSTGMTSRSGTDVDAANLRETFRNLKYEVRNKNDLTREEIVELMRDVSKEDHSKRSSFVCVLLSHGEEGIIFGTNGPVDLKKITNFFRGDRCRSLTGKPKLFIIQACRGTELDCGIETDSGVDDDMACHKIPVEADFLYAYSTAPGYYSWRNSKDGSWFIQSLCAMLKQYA
SENP luc ctr: luminescence interference (SENP counter-screen) | inhibition, % at 12.5 µM | AID 488919 | Pre-incubated SENP8/Z-RLRGG-aminoluciferin, luciferase luminescence interference | 6,200 compounds, 39% hits | shares compounds with SENP7 inh;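 active means mean inhibition above about 50% when retested at one dose, limit read from the data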;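 further: plate controls were DMSO wells with completed reaction for no effect and substrate without enzyme for full effect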
An asterisk follows results filed as active. This is a sample that favours compounds with a hit; in the whole collection about 2.9% have one here.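 How the source made its calls, unless noted: active means mean inhibition above about 50% in the one-dose retest (limit read from the data); inactive means the rest.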

What do the screens show for `CCc1ccccc1Nc1nc(N)nc(COC(=O)c2c(C)noc2C)n1`?
Apaf1 inhib: -5; SENP1 inh: 1; SENP6 inh: 4; SENP7 inh: -1; SENP8 block-1: 4; SENP8 block-2: 12

Results for O=C(Nc1nc2ccccc2[nH]1)c1cc(F)cc(F)c1 ?
Apaf1 inhib: 4; SENP1 inh: -1; SENP6 inh: 55*; SENP7 inh: 54*; SENP8 block-1: 28; SENP8 block-2: -14; SENP8 conf: 28; SENP6 confirm: 33; SENP7 conf: 73*; Casp3 SENP sel: 66*; SENP luc ctr: 16

What do the screens show for `CCNc1nc(NCC)nc(N/N=C/c2ccc(N(C)C)cc2)n1`?
Apaf1 inhib: -15; SENP1 inh: -1; SENP6 inh: -1; SENP7 inh: 1; SENP8 block-1: -5; SENP8 block-2: -408

Results for CCN(CC)C(=O)c1[nH]cnc1C(=O)Nc1ccc(C)cc1 ?
Apaf1 inhib: 2; SENP1 inh: 1; SENP6 inh: -4; SENP7 inh: 4; SENP8 block-1: 6; SENP8 block-2: 10

How did COc1cc(OC)cc(C(=O)Nc2cccc(NC(=O)c3ccccc3)c2)c1 do in these assays?
Apaf1 inhib: 3; SENP1 inh: 3; SENP6 inh: -7; SENP7 inh: -4; SENP8 block-1: -3; SENP8 block-2: 18

How did Cc1cc(C(=O)NCC(c2ccco2)N2CCCC2)c2ccccc2n1 (stereo unspecified) do in these assays?
Apaf1 inhib: 11; SENP1 inh: -5; SENP6 inh: -4; SENP7 inh: -4; SENP8 block-1: -18; SENP8 block-2: -9

How did O=c1oc2ccccc2cc1-c1nc2ccccc2o1 do in these assays?
Apaf1 inhib: -3; SENP1 inh: -64; SENP6 inh: 90*; SENP7 inh: 85*; SENP8 block-1: 72*; SENP8 block-2: -293; SENP8 conf: 54*; SENP6 confirm: 86*; SENP7 conf: 98*; Casp3 SENP sel: 94*; SENP luc ctr: 28

Results for O=C1c2cc(Br)ccc2OC2C=CC=CC12 (stereo unspecified) ?
Apaf1 inhib: 18; SENP1 inh: 1; SENP7 inh: 36; SENP8 block-2: -8

How did CC(=O)Oc1c(C)c(=O)n(C)c2ccccc12 do in these assays?
Apaf1 inhib: 3; SENP1 inh: 2; SENP6 inh: 1; SENP7 inh: 3; SENP8 block-1: -5; SENP8 block-2: -3

What do the screens show for `O=C(Nc1ccccc1C(=O)O)c1ccccc1`?
Apaf1 inhib: 0; SENP1 inh: 2; SENP6 inh: 30; SENP7 inh: -1; SENP8 block-1: 21; SENP8 block-2: -3

What do the screens show for `C=C1C[C@@H]2C[C@@H]2CN(S(=O)(=O)c2ccc(C)cc2)[C@@H]1c1ccco1`?
SENP1 inh: -8; SENP8 block-2: 18

Results for Fc1ccc(NC(=S)N2N=CCC2c2ccccc2)cc1 (stereo unspecified) ?
Apaf1 inhib: -2; SENP1 inh: 1; SENP6 inh: 58*; SENP7 inh: 38; SENP8 block-1: 25; SENP8 block-2: 26; SENP8 conf: 38; SENP6 confirm: 31; SENP7 conf: 66*; Casp3 SENP sel: 46; SENP luc ctr: 45

What do the screens show for `Cn1c(C(=O)O)cc2cc(Oc3ccccc3)ccc21`?
Apaf1 inhib: 0; SENP1 inh: -1; SENP6 inh: 80*; SENP7 inh: 13; SENP8 block-1: 64*; SENP8 block-2: -25; SENP8 conf: 7; SENP6 confirm: 66*; SENP7 conf: 82*; Casp3 SENP sel: 71*; SENP luc ctr: 72*

What do the screens show for `Cc1sc(NC(=O)C2CC(=O)N(Cc3ccco3)C2)nc1-c1ccccc1` (stereo unspecified)?
SENP1 inh: -1; SENP8 block-2: -23

How did CCCOc1ccc(OCCSc2ncccn2)cc1 do in these assays?
Apaf1 inhib: 8; SENP1 inh: 1; SENP6 inh: 78*; SENP7 inh: 65*; SENP8 block-1: 43; SENP8 block-2: 25; SENP8 conf: 36; SENP6 confirm: 54*; SENP7 conf: 86*; Casp3 SENP sel: 53*; SENP luc ctr: 47

How did CCCCc1ccc(-c2ccc(Br)cc2O)nc1 do in these assays?
Apaf1 inhib: 12; SENP1 inh: 1; SENP6 inh: 12; SENP7 inh: 68*; SENP8 block-1: -5; SENP8 block-2: 28; SENP8 conf: 10; SENP6 confirm: 10; SENP7 conf: 11; Casp3 SENP sel: 25; SENP luc ctr: 4

How did Nc1ccccc1C(=O)Nc1cccc(C(=O)O)c1 do in these assays?
Apaf1 inhib: -18; SENP1 inh: 3; SENP6 inh: 95*; SENP7 inh: 4; SENP8 block-1: 92*; SENP8 block-2: -164; SENP8 conf: 96*; SENP6 confirm: 97*; SENP7 conf: 101*; Casp3 SENP sel: 82*; SENP luc ctr: 96*

Results for C/C(=N\Nc1nncc2ccccc12)c1cccc(OC(F)F)c1 ?
Apaf1 inhib: -2; SENP1 inh: 2; SENP6 inh: 97*; SENP7 inh: 100*; SENP8 block-1: 89*; SENP8 block-2: 26; SENP8 conf: 68*; SENP6 confirm: 75*; SENP7 conf: 82*; Casp3 SENP sel: 75*; SENP luc ctr: 15

Results for Cc1ccc(NC(=O)c2cc(C)n(-c3ccccc3)c2C)cc1 ?
Apaf1 inhib: 14; SENP1 inh: 1; SENP6 inh: 86*; SENP7 inh: 72*; SENP8 block-1: 67*; SENP8 block-2: 16; SENP8 conf: 86*; SENP6 confirm: 85*; SENP7 conf: 97*; Casp3 SENP sel: 73*; SENP luc ctr: 43

What do the screens show for `O=C1NC(=O)/C(=C\c2ccc(OCc3cccc(C(=O)O)c3)c(Cl)c2)N1`?
Apaf1 inhib: 3; SENP1 inh: 0; SENP6 inh: 95*; SENP7 inh: 77*; SENP8 block-1: 90*; SENP8 block-2: -179; SENP8 conf: -16; SENP6 confirm: 93*; SENP7 conf: 101*; Casp3 SENP sel: 30; SENP luc ctr: 71*

How did O=C(NCc1ccc(F)c(F)c1)C1Cc2c(-c3ccc4c(c3)OCO4)ccnc2O1 (stereo unspecified) do in these assays?
SENP1 inh: -2; SENP8 block-2: -68

Assay outcomes from PubChem BioAssay.
